What was measured:
[1] = system: RAW264.7; experiment: Cytotoxicity against mouse RAW264.7 cells assessed as cell viability at >10 uM after 24 hrs by MTT assay in presence of LPS; assay type: cell-based; conditions: raw264.7, 24 h
Method in brief: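 RAW 264.7 cells plated at 10⁵ cells/well, exposed to various concentrations of compound in the presence of LPS for 24 h. Viability read by colorimetric MTT assay. At least three independent experiments.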

[2] = molecular target: T1, Prostaglandin G/H synthase 1 (Ovis aries, UniProt P05979); experiment: Inhibition of ovine COX-1 assessed as decrease in PGH2 production using arachidonic acid as substrate treated with enzyme for 10 mins prior to substrate challenge for 2 mins by enzyme immunoassay
T1 sequence (P05979 whole entry): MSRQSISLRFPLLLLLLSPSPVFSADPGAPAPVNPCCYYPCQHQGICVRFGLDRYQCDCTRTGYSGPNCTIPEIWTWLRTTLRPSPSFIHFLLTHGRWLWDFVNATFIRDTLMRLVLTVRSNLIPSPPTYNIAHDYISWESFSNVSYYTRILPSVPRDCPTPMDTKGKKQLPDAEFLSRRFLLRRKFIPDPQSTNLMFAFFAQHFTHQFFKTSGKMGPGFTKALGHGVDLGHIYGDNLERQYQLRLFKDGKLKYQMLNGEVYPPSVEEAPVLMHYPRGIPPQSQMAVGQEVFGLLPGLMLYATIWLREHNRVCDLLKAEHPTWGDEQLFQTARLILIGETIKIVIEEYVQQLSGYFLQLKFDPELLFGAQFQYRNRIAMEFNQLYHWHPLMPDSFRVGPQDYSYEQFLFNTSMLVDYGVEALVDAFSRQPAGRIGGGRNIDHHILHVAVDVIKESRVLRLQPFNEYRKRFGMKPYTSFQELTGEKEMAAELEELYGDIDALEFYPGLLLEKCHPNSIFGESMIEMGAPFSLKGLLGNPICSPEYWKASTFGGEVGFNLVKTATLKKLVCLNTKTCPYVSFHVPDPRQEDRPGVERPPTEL
Method in brief: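 Ovine COX-1 was mixed with test compound at various concentrations plus heme and held 10 min at 37 °C. Arachidonic acid was then added and the reaction ran another 2 min at 37 °C. PGH₂ was reduced with SnCl₂, and the resulting PGF₂α was quantified by EIA using a broadly specific prostaglandin antibody. Boiled (3 min) enzyme served as background and compound-free samples as control. IC50 taken from at least three experiments.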

IC50 [2] [µM]	Compound	Activity [1]
> 1	COc1ccc(C2=C(c3ccc(S(N)(=O)=O)cc3)C(=O)N(C)C2=O)cc1	Non-toxic
> 100	NS(=O)(=O)c1ccc(C2=C(c3ccc(Cl)cc3)C(=O)NC2=O)cc1	Non-toxic
> 1	Cc1ccc(C2=C(c3ccc(S(N)(=O)=O)cc3)C(=O)N(C)C2=O)cc1	Non-toxic
> 100	Cc1ccc(C2=C(c3ccc(S(N)(=O)=O)cc3)C(=O)NC2=O)cc1	Non-toxic
> 1	CN1C(=O)C(c2ccc(Cl)cc2)=C(c2ccc(S(N)(=O)=O)cc2)C1=O	Non-toxic
127	NS(=O)(=O)c1ccc(C2=C(c3ccccc3)C(=O)NC2=O)cc1	Non-toxic
> 100	COc1ccc(C2=C(c3ccc(S(N)(=O)=O)cc3)C(=O)NC2=O)cc1	Non-toxic
> 1	CN1C(=O)C(c2ccccc2)=C(c2ccc(S(N)(=O)=O)cc2)C1=O	Non-toxic
